Measured values taken from ChEMBL document CHEMBL3588826, “Chimeric derivatives of functionalized amino acids and α-aminoamides: compounds with anticonvulsant activity in seizure models and inhibitory actions on central, peripheral, and cardiac isoforms of voltage-gated sodium channels” (Bioorg Med Chem, 2015).
The source made the active and inactive calls. No cut-off for these calls is given here.

What was measured:
[1] = Protective index, ratio of TD50 for behavioural toxicity in ip dosed albino Sprague-Dawley rat to ED50 for anticonvulsant activity in ip dosed MES albino Sprague-Dawley rat model; assay type: organism-based; conditions: in vivo, read-out: Ratio TD50/ED50
Procedure, shortened: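 Male albino Sprague-Dawley rats were dosed ip or orally. […] Protective index = TD50/ED50, the ED50 taken from maximal electroshock by the same route.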

Rattus norvegicus = species on record: Rattus norvegicus; test: Inhibition of voltage-gated sodium channel in rat embryonic cortical neurons assessed as decrease in fraction of current available at 10 uM measured at -50 mV by whole cell patch-clamp electrophysiology
Procedure, shortened: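 Embryonic cortical neurons were treated with 10 μM compound or 0.1% DMSO, whole-cell voltage clamp at room temperature. Slow inactivation was assessed at −50 mV, with the fraction inactivated taken as 1 minus the normalized INa. Student's t-test; 5–8 cells per condition.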

CAD = test: Frequency-dependent inhibition of voltage-gated sodium channel in mouse CAD cells assessed as decrease in current amplitude at 10 uM by whole cell patch-clamp electrophysiology; assay type: cell-based
Procedure, shortened: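 CAD cells, whole-cell voltage clamp at room temperature, with compound at 1, 10 or 30 μM against 0.1% DMSO. Thirty identical test pulses were given at 10 Hz. Current was normalized as peak at pulse N over pulse 1, and the maximal decrement was read at the end of the train. One-way ANOVA with Dunnett's test; 4–10 cells per condition.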

[2] = molecular target: Sodium channel protein type 1 subunit alpha (Homo sapiens) (UniProt P35498); test: Inhibition of human Nav1.1 expressed in HEK293 cells assessed as transition of channels to slow-inactivated state at 10 uM measured at -50 mV by whole cell patch-clamp electrophysiology; assay type: cell-based
Procedure, shortened: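 HEK293 cells stably expressing hNav1.1, rNav1.3, hNav1.7 or hNav1.5 were grown in DMEM with 10% FBS. Recordings were whole-cell voltage clamp at room temperature, with 10 μM compound versus 0.1% DMSO. Slow inactivation at −50 mV was calculated as 1 minus normalized peak INa. Nav1.5 used hyperpolarized protocols. Data are from 5–6 cells.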

[3] = molecular target: Sodium channel protein type 3 subunit alpha (Rattus norvegicus) (UniProt P08104); test: Inhibition of rat Nav1.3 expressed in HEK293 cells assessed as half-maximal voltage for steady state fast-inactivation at 10 uM by whole cell patch-clamp electrophysiology (reference value: -65.44 +/-5.62 mV); assay type: cell-based
[4] = molecular target: Sodium channel protein type 9 subunit alpha (Homo sapiens) (UniProt Q15858); test: Inhibition of human Nav1.7 expressed in HEK293 cells assessed as half-maximal voltage for steady state fast-inactivation at 10 uM by whole cell patch-clamp electrophysiology (reference value: -61.11 +/-3.02 mV); assay type: cell-based
Mus musculus = test: Anticonvulsant activity in ip dosed corneal kindled seizure mouse model measured after 0.25 hrs; assay type: functional

Sodium channel protein type 9 subunit alpha (Homo sapiens), sequence (Q15858 whole entry, looked up): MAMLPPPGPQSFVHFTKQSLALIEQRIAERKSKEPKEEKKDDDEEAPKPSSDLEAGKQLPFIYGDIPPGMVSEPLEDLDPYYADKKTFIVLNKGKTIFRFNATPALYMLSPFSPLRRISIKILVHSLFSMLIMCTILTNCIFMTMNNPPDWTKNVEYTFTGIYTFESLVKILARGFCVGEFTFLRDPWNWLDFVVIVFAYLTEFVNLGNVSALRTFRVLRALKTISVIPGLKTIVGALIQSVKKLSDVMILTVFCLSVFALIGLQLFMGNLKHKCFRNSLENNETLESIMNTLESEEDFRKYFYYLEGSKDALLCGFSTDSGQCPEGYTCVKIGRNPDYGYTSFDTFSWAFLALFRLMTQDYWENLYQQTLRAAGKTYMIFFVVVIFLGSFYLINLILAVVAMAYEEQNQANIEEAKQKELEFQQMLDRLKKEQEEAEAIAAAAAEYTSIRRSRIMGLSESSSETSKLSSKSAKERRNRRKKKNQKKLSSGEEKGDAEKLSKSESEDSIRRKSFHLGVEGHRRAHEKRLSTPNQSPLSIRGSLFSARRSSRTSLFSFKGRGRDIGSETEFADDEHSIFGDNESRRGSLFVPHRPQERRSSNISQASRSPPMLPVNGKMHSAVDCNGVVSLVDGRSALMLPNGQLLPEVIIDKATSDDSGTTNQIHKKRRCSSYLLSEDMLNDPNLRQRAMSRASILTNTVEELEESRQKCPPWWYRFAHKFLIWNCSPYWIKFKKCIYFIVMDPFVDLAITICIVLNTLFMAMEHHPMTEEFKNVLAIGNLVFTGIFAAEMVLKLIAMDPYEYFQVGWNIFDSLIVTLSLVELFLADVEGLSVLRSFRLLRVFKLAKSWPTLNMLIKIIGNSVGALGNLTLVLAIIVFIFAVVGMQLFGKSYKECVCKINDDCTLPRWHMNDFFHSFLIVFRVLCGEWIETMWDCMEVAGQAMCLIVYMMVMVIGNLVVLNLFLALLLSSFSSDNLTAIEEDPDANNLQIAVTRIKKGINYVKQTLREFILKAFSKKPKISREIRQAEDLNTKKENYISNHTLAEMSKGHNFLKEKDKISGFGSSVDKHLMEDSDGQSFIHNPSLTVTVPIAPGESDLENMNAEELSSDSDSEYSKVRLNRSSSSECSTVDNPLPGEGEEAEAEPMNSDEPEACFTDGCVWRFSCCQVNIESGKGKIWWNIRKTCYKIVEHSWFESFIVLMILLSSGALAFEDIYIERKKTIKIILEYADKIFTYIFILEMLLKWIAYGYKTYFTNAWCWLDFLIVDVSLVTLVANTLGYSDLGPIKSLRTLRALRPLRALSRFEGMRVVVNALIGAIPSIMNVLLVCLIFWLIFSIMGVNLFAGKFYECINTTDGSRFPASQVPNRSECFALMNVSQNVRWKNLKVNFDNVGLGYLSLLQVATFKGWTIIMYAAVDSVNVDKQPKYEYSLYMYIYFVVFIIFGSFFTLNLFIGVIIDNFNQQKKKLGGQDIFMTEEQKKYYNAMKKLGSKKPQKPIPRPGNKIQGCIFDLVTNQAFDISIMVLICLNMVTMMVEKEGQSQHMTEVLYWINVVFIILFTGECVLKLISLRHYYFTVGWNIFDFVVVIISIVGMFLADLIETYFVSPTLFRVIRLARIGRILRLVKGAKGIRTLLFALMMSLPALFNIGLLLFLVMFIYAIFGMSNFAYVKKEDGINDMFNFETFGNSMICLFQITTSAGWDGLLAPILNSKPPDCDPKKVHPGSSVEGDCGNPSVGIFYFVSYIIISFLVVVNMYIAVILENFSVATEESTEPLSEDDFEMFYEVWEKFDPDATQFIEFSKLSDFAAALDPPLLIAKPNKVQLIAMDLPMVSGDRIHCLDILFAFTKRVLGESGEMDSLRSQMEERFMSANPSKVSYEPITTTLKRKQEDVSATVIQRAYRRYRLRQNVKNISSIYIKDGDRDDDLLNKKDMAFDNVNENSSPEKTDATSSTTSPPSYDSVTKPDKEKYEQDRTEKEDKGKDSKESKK
Sodium channel protein type 3 subunit alpha (Rattus norvegicus), sequence (P08104 whole entry): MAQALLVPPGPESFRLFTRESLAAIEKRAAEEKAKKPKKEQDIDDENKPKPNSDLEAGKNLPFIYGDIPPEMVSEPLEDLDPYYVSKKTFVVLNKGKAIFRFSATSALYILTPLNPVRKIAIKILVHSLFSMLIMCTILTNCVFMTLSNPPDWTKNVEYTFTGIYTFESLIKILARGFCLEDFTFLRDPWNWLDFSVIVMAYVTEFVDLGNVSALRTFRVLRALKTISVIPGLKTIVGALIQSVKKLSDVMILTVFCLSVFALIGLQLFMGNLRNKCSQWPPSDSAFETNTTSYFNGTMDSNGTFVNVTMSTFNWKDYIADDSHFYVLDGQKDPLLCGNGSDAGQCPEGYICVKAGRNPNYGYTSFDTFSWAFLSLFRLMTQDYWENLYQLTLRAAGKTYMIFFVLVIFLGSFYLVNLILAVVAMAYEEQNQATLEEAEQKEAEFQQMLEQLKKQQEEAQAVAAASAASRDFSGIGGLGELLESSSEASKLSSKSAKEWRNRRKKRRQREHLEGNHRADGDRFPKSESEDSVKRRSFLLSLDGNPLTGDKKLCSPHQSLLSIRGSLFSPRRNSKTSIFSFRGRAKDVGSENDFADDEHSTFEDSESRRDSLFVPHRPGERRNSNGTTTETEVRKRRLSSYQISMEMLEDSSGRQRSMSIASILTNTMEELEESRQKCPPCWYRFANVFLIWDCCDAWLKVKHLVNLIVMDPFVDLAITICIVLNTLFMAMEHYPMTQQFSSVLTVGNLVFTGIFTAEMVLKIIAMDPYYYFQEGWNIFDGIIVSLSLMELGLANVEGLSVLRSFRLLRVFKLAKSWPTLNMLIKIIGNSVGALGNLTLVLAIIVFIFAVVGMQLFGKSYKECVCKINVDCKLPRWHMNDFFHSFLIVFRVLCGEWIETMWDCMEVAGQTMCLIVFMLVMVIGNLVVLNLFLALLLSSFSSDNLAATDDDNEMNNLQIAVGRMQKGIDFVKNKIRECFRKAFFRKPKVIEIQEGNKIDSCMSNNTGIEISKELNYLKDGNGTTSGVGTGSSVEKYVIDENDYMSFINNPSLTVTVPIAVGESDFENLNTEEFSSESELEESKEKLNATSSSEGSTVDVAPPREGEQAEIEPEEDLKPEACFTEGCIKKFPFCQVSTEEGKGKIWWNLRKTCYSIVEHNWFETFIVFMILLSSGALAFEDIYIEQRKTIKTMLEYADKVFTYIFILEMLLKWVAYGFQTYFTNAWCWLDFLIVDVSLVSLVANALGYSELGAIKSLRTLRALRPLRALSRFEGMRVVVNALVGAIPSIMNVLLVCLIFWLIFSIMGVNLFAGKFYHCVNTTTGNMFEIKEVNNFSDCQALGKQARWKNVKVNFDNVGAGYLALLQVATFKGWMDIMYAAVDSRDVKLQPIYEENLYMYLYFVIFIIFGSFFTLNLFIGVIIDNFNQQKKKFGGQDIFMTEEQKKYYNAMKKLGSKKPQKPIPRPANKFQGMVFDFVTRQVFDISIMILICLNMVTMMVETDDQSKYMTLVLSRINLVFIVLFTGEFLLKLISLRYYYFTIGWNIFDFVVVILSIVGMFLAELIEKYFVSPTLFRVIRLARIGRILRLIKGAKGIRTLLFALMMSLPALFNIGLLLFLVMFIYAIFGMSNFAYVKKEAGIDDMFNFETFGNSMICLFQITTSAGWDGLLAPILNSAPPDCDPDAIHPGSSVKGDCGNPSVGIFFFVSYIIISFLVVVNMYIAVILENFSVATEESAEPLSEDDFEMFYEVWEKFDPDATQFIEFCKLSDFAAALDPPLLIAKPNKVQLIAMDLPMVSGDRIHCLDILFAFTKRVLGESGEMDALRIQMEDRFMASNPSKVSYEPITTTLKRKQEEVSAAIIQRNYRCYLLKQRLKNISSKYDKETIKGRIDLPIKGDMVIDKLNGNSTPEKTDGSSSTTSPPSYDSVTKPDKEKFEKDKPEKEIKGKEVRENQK

## COC[C@@H](NC(C)=O)C(=O)NCc1ccc(Oc2cccc(OC(F)(F)F)c2)cc1
[1]
  selectivity ratio: 9.5
Rattus norvegicus
  inhibition: Active
CAD
  inhibition: 39%
[2]
  inhibition: Active
[3]
  V1/2: -72.8 mV
[4]
  V1/2: -81.3 mV
Mus musculus
  ED50: 41 mg/kg
